TRPC4 block: TRPC4 (mouse) channel inhibition; Q9QUQ5; 300,000 tested, 0.39% active; B-score at 10 µM; HEK293 TRPC4beta/mu-opioid, DAMGO-evoked Fluo4 calcium flux; stronger effect = lower value;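 active = B-score over 3 SD under the library average, no early fluorescence shift, positive overall ratio signal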
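Assay system: HEK293 cells with stable TRPC4beta plus mu-opioid receptor expression. Dosing: single dose. Measured by: Fluo4 Ca2+ flux fluorescence. Also added: DAMGO in two steps, submaximal then maximal. Read-out: B score from integrated Fluo4 fluorescence ratio.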
Platelet DG rel: modulates dense granule release in human platelets. 300,000 tested, 0.22% active. human platelet-rich plasma, SFLLRN dense granule ATP release, luminescence. inhibition, %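 (compounds screened at 7.5 µM in platelet-rich plasma)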;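 active = mean replicate score, as percent of positive control, at or above 50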
TRPC6 act: activates the mouse TRPC6 cation channel | 310,000 tested, 0.13% active | HEK293-TRPC6 membrane potential dye fluorescence; stronger effect = higher value | Q61143 | B-score at 10 µM;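 active = B-score of the integrated fluorescence ratio above library mean plus 3 SD, and starting fluorescence ratio within library mean plus 5 SD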;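 note: higher score means more depolarization so channel activation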
Target sequence (Q61143 whole entry, looked up): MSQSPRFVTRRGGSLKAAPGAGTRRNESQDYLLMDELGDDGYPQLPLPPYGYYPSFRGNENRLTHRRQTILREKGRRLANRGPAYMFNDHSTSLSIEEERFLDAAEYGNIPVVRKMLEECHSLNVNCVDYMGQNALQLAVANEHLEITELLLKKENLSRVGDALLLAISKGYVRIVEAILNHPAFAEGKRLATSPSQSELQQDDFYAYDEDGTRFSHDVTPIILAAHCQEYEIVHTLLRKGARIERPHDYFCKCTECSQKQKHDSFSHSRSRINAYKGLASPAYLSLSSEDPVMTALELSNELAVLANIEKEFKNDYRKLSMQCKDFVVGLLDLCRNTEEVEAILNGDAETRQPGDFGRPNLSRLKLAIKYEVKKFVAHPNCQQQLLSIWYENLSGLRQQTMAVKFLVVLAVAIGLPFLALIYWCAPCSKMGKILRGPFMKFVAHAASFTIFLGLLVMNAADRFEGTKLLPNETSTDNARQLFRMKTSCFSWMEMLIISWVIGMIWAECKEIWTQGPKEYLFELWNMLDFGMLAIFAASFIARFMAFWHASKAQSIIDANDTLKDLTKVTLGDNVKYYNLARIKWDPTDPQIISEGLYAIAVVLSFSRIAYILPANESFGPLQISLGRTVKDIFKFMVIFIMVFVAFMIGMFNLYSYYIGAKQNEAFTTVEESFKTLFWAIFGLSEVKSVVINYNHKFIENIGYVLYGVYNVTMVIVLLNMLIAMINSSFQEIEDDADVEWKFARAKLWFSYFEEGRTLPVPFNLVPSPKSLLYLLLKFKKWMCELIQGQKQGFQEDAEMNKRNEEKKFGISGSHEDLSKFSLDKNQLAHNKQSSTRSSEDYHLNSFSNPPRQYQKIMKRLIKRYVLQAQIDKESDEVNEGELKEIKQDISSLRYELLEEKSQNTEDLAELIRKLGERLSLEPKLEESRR
TRPC4 potent: allosteric potentiators of mouse TRPC4 channel | Q9QUQ5 | HEK293 TRPC4beta/mu-opioid, DAMGO EC20, Fluo-4 Ca2+ flux; stronger effect = higher value | B-score at 10 µM | 310,000 tested, 0.42% active | AID 2227;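 active = B-score of calcium response area above 5 SD of library B-scores, with initial fluorescence ratio within 5 SD of library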;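 note: B-score of integrated fluorescence ratio over time as area under calcium response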
TRPC4 act: opens the mouse TRPC4 cation channel | Q9QUQ5 | AID 2237 | 310,000 tested, 0.49% active | HEK293 TRPC4beta/mu-opioid, Fluo4 calcium fluorescence; stronger effect = higher value | B-score at 10 µM;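 active = B-score above 5 SD of library B-scores, and initial fluorescence ratio not above library mean plus 5 SD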;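 note: positive B-score marks a calcium rise read as TRPC4 activation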
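Material: TRPC4beta and mu-opioid receptor HEK293 stable cells | Incubation: 45 min room-temperature Fluo4 loading, 110 s read | Detection: Kinetic Fluo4 calcium fluorescence | Measure: Integrated baseline-normalised fluorescence ratio, converted to per-well B score | Benchmarks: Low control buffer alone, high control maximal DAMGO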
TRPC6 inh: blocks the mouse TRPC6 cation channel | Q61143 | HEK293-TRPC6, membrane potential dye, ACh-evoked depolarization; stronger effect = lower value | B-score at 10 µM | 310,000 tested, 1.1% active | AID 2553;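 active = B-score under library mean minus 3 SD, initial fluorescence not abnormally high, positive integrated signal ratio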;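 note: B-score derived from integrated fluorescence ratio over the kinetic read; more negative B-score means stronger inhibition of depolarization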
TRPC4 sel inh 2: second selectivity test of TRPC6 inhibitors: effect on mouse TRPC4 | shares compounds with TRPC6 inh | 920 tested, 42% active | inhibition, % at 10 µM | HEK293 TRPC4/MOR, membrane potential dye fluorescence; channel activated by saturating DAMGO dose;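 active = compounds whose fluorescence signal differed from control wells by over 3 SD, either direction, in both duplicate plates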
TRPC4 spec: mouse TRPC4 off-target activity of TRPC6 inhibitors; shares compounds with TRPC6 inh; HEK293 TRPC4/mu-opioid, membrane potential fluorescence; activity change, negative = inhibition, % at 10 µM; 920 tested, 61% active;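 active = rise or fall in signal beyond 3 SD of buffer-only wells in both replicate plates, either sign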;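 note: integrated kinetic ratio of fluorescence range over baseline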
HEK293 MPD ctr 2-1: parental HEK293 nonspecific activity of TRPC6 inhibitors, second screen. parental HEK293 membrane potential dye fluorescence; maximal acetylcholine challenge after compound addition. shares compounds with TRPC6 inh. AID 2779. signal change vs control, % at 10 µM. 920 tested, 31% active;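 active = membrane potential signal moving either way by over 3 SD of the maximum-effect control, in both duplicate plates, meaning non-specific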
HEK293 MPD ctr-1: counter-screen for TRPC6 inhibitors: effect in parental HEK293 cells; parental HEK293 membrane potential dye fluorescence; membrane potential signal change, % at 10 µM; shares compounds with TRPC6 inh; 920 tested, 60% active; AID 2780;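 active = membrane potential signal shifting up or down by more than 3 SD of buffer-only wells, on both duplicate plates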
HEK293 MPD ctr-2: counter-screen for TRPC6 modulators: effect in parental HEK293 cells; shares compounds with TRPC6 inh; membrane potential signal change, % at 10 µM; membrane potential dye fluorescence; AID 488924; 2,400 tested, 51% active;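 active = membrane potential signal moves up or down beyond 5 SD from buffer-only wells, on both duplicate plates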
HEK293 MPD ctr 2-2: parental HEK293 nonspecific activity of TRPC6 modulators, second screen. shares compounds with TRPC6 inh. membrane potential dye fluorescence; after compound, maximal acetylcholine stimulation. inhibition, % at 10 µM. 2,400 tested, 14% active. AID 488926;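 active = membrane potential signal drops by more than 5 SD from the mean control signal, in both duplicate plates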;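 note: plate controls were acetylcholine ECmax control wells for no effect and buffer only wells for full effect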
TRPC4 ctr mod: mouse TRPC4 off-target activity of TRPC6 modulators | 2,400 tested, 69% active | HEK293 TRPC4/mu-opioid, membrane potential fluorescence | shares compounds with TRPC6 inh | AID 488927 | percent change from control (negative = decrease, positive = increase), % at 10 µM;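 active = membrane potential signal moved up or down beyond 5 SD of buffer control wells, in both duplicate plates, actives on both sides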;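 note: plate controls were assay buffer wells for no effect and DAMGO maximal-effect wells for full effect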
TRPC4/MOR inh 2: mouse TRPC4 off-target activity of TRPC6 modulators, second screen | 2,400 tested, 55% active | inhibition, % at 10 µM | HEK293 TRPC4/mu-opioid, membrane potential dye fluorescence; stimulated with maximal-effect DAMGO | shares compounds with TRPC6 inh;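 active = drop in membrane potential signal beyond 5 SD of the control wells in both duplicate plates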;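 note: TRPC4 counter screen for TRPC6 hits run under conditions tuned for TRPC6 not TRPC4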
TRPC6 block conf: mouse TRPC6 inhibitor confirmation. shares compounds with TRPC6 inh. HEK293-TRPC6, membrane potential dye, ACh-evoked depolarization. 3,300 tested, 43% active. inhibition, % at 10 µM. AID 488960;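 active = fluorescence ratio falls more than 5 SD below the full-stimulation control mean, in both duplicate runs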;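 note: integrated fluorescence ratio of peak minus minimum over baseline after agonist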
TRPC6 act conf: confirmation of mouse TRPC6 activators; shares compounds with TRPC6 inh; HEK293-TRPC6 membrane potential dye fluorescence, FDSS; activation, % at 10 µM; 2,800 tested, 11% active; AID 488961;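 active = ratio signal rise beyond 5 SD above unstimulated control wells' mean, seen in both duplicate runs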;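 note: plate controls were buffer EC0 wells for no effect and acetylcholine ECmax response for full effect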
The depositor's hits bear a star; i = inactive; ? = inconclusive; · = not tested or not shown. In the library only some 2.5% were active in any assay of this set; here they are far more common.

SMILES	TRPC4 block	Platelet DG rel	TRPC6 act	TRPC4 potent	TRPC4 act	TRPC6 inh	TRPC4 sel inh 2	TRPC4 spec	HEK293 MPD ctr 2-1	HEK293 MPD ctr-1	HEK293 MPD ctr-2	HEK293 MPD ctr 2-2	TRPC4 ctr mod	TRPC4/MOR inh 2	TRPC6 block conf	TRPC6 act conf
Cc1cccc(OCc2nnc(SCc3cc(=O)n4cc(Br)ccc4n3)o2)c1	i	2	i	i	i	-8*	i	0.1%*	i	0.6%*	·	·	·	·	i	i
COc1ccccc1-c1ccc(/C=C2\C=CC(=O)O2)o1	i	6	31*	i	i	i	·	·	·	·	706%*	i	204%*	i	i	121%*
Nc1cccc2nc3ccccc3cc12	i	2	i	i	i	-7.2*	23%*	-36%*	18%*	-413%*	·	·	·	·	83%*	i
Cc1cc(C)c2nc3sc(C(=O)N4CCOCC4)c(N)c3cc2c1	i	2	23*	i	i	-5*	·	·	·	·	900%*	83%*	189%*	i	i	297%*
NC(=O)NC(=O)C(Nc1ccc2c(c1)CCC2)c1ccccc1 (stereo unspecified)	i	-17	i	i	i	-7.2*	i	i	i	i	·	·	·	·	i	i
COc1ccc(NC(=O)CN(C)C(=O)c2cc(C)on2)cc1	i	-7	i	i	i	-5.7*	·	·	·	·	i	i	i	i	i	i
Nc1cccc(C(=O)NCCNC(=O)c2cccc(N)c2)c1	i	-5	i	i	i	-7.1*	i	i	i	i	·	·	·	·	i	i
CCOC(=O)c1ccc(OC(=O)CCCCCN=C(N)N)cc1	i	1	i	i	i	i	·	·	·	·	·	·	·	·	·	·
Cc1cc(C)c(S(=O)(=O)N2CCCC(C(=O)NC3CC3)C2)c(C)c1 (stereo unspecified)	i	1	i	i	i	i	·	·	·	·	·	·	·	·	·	·
CCN1C(=O)c2cccc3c(S(=O)(=O)Nc4ccc(O)c(C(=O)O)c4)ccc1c23	i	-6	i	i	i	i	·	·	·	·	·	·	·	·	·	·
COc1ccc(-c2sc(Nc3ccccc3)n[n+]2-c2ccc(F)cc2)c(C)c1C	i	4	i	i	i	-5.4*	·	·	·	·	i	i	i	63%*	i	i
CC(=O)Nc1ccc2c(c1)ncn2-c1ccc(C)cc1	i	·	i	i	i	-5.5*	·	·	·	·	i	i	i	i	i	i
CC(C)c1cc(=O)oc2c3c4c(cc12)CCCN4CCC3	i	-7	i	i	i	-5.2*	·	·	·	·	640%*	i	-127%*	39%*	i	i
Cc1ccc(CN2CCN(CC(=O)N=Nc3c(O)[nH]c4ccccc34)CC2)cc1	i	3	i	i	i	i	·	·	·	·	·	·	·	·	·	·
CN(C)CCNc1nc(-c2ccco2)c2c(c1C#N)CC(C)(C)OC2	i	-14	i	i	i	-9.7*	·	·	·	·	-396%*	78%*	-65%*	76%*	77%*	i
COc1ccc(-n2cc(CNCCCn3ccnc3)c(-c3cccc(F)c3)n2)cc1	i	2	i	i	i	-6*	·	·	·	·	i	i	-8.5%*	74%*	42%*	i
COc1ccc(-n2c(C)c(C(C)=O)c(C(C)=O)c2C)cc1	i	3	i	i	i	i	·	·	·	·	·	·	·	·	·	·
C1CCc2c(nc3nnnn3c2NCC2CC2)C1	i	2	i	i	i	i	·	·	·	·	·	·	·	·	·	·
CCOc1cccc(Nc2cc3n(c(=O)n2)CCc2cc(OC)c(OC)cc2-3)c1	i	-9	i	i	i	i	·	·	·	·	·	·	·	·	·	·
COc1cccc2sc(N(CCN(C)C)C(=O)c3ccc(S(=O)(=O)N4CCCC4)cc3)nc12	i	11	i	i	i	i	·	·	·	·	·	·	·	·	·	·
CCN(CC)CCN(C(=O)c1ccc([N+](=O)[O-])cc1)c1nc2c(OC)cccc2s1	i	0	i	i	i	-6.3*	·	·	·	·	i	i	-12%*	36%*	i	i
COc1ccc(-c2nc3ccc(C)cn3c2NCc2ccc3c(c2)OCO3)cc1	i	0	i	i	i	i	·	·	·	·	·	·	·	·	·	·
c1ccc(-n2cccc2CNC2CCCCC2)cc1	i	1	i	i	i	-6.9*	i	i	i	i	·	·	·	·	i	·
c1csc(Cc2nc3ccccc3[nH]2)c1	i	2	i	i	i	-14*	·	·	·	·	i	i	i	i	i	i
CNC(=S)NNC(=O)CSCc1c(Cl)cccc1Cl	i	-3	i	i	i	i	·	·	·	·	·	·	·	·	·	·
COc1cc2c(cc1OC)-c1cc(N3CCCc4ccccc43)nc(=O)n1CC2	i	14	i	i	i	i	·	·	·	·	·	·	·	·	·	·
Cc1nn(C(C)C(=O)NC2CCCCC2)c(=O)c2nn(-c3ccccc3)c(C)c12 (stereo unspecified)	i	5	i	i	i	i	·	·	·	·	·	·	·	·	·	·
COc1cc2c(cc1OC)-c1cc(N3CCc4ccccc43)nc(=O)n1CC2	i	?	i	i	i	i	·	·	·	·	·	·	·	·	·	·
